# Data taken from PubChem BioAssay.
# Activity calls are given as the source filed them.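 How the source made its calls, unless noted: active means inhibition above 20% together with a positive visual image hit; inconclusive means visual image hit but inhibition not above 20%; inactive means no visual image hit.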
# Columns and labels:
# [1] = inhibitors of TNFa-induced NFkB p65 translocation, primary screen, imaging, HUVEC, MLSMR starter and 10KST1 sets (AID 438); conditions: HUVEC TNFa-induced p65 nuclear translocation; cell count: measured here: nuclei count (cytotoxicity indicator), at 2.08 µM; inhibition: at 2 µM, stronger effect = higher value, 0% TNFa-plus-vehicle, 100% no-TNFa wells;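 further: compound added about 3h40 before a 20 min TNFalpha stimulation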;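 on inhibition: signal is the nuclear over cytoplasmic p65 intensity ratio per well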
# [2] = endothelial E-selectin expression blockers – imaging, HUVEC, immunofluorescence, MLSMR starter and 10KST1 sets, primary screen (AID 487;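 active means visually confirmed hit in the image check and inhibition above 20%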;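 on inhibition: signal is fraction of cell area covered by stained E-selectin grains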;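 on nuclei count: 100% = median nuclei count of all wells on the same plate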); conditions: HUVEC TNFalpha-induced E-selectin immunofluorescence imaging, at 2 µM; inhibition: stronger effect = higher value; nuclei count: measured here: cell number, toxicity
# [3] = Primary imaging screen for DUSP6 inhibitors that restore phospho-Erk in transfected HeLa cells, chemical complementation (AID 609;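 active means compounds giving at least 50% inhibition in the cell-based MKP-3 phosphatase rescue imaging test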;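 on inhibition: phospho-Erk level distribution per well compared with pooled transfected vehicle control wells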); conditions: HeLa MKP-3 transfected, phospho-Erk imaging KS statistic, at 10 µM, cells stimulated with TPA for 15 min
# [4] = molecular target: Dual specificity protein phosphatase 6 (Homo sapiens) (UniProt Q16828); experiment: as above; conditions: HeLa MKP-3 transfected, phospho-Erk imaging KS statistic; at 10 µM; stronger effect = higher value; cells stimulated with TPA for 15 min
# Sequence of Dual specificity protein phosphatase 6 (Homo sapiens) (Q16828 whole entry, looked up): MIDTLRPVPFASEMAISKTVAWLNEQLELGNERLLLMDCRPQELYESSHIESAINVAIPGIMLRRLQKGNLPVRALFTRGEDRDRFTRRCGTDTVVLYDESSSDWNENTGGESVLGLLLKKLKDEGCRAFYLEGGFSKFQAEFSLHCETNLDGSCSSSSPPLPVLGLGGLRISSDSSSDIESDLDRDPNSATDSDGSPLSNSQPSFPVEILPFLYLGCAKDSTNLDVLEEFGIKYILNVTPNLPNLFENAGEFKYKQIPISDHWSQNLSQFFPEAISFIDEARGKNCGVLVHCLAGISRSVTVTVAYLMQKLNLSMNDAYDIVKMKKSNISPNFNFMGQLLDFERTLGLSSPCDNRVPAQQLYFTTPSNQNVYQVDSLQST
# [5] = molecular target: Voltage-gated potassium channel subunit beta-2 (Rattus norvegicus) (UniProt P62483); experiment: inhibitors of rat Kvbeta2 reductase activity – biochemical, NADPH fluorescence, primary screen (AID 622;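 active means fluorescence slope higher than the sample average by over 3 SD, cut at about -0.22 in these data, passing the limit was not always enough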;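 further: slope of raw intensity against log time taken from 70 to 1610 s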); conditions: recombinant KvBeta, 4-cyanobenzaldehyde reduction, at 10 µM, stronger effect = higher value
# Sequence of Voltage-gated potassium channel subunit beta-2 (Rattus norvegicus) (P62483 whole entry, looked up): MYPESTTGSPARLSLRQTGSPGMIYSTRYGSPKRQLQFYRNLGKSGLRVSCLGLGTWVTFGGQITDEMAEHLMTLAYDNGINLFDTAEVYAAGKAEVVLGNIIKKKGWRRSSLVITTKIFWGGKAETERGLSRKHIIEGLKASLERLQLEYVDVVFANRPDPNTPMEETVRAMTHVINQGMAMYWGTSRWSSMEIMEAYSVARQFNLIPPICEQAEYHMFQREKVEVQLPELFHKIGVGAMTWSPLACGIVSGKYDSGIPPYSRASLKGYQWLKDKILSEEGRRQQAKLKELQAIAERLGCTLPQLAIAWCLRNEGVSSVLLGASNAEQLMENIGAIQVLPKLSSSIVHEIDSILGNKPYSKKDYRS
# [6] = molecular target: Voltage-gated potassium channel subunit beta-2 (Rattus norvegicus) (UniProt P62483); experiment: enhancers of rat Kvbeta2 NADPH turnover – biochemical, NADPH fluorescence, primary screen (AID 623;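 active means NADPH fluorescence slope more negative than the mean of all samples by about 3 SD, 99.7% confidence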;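 further: fluorescence intensity change per second fitted from 20 to 320 s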); conditions: Recombinant KvBeta, NADPH fluorescence decrease slope, 10 min; at 10 µM; stronger effect = lower value
# [7] = molecular target: Alpha-2C adrenergic receptor (Homo sapiens) (UniProt P18825); experiment: compounds altering alpha2C-coupled GIRK flux – cell-based, HEK293 alpha2C/GIRK1/2, thallium flux, primary screen (AID 624;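 active means fluorescence slope after compound addition differing from the mean of all screened samples at 99.7% confidence, in either direction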;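 further: slope of fluorescence ratio to pre-addition baseline per second over 15 to 24 s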); conditions: thallium flux BTC fluorescence, at 10 µM, actives lie on both sides
# Sequence of Alpha-2C adrenergic receptor (Homo sapiens) (P18825 whole entry, looked up): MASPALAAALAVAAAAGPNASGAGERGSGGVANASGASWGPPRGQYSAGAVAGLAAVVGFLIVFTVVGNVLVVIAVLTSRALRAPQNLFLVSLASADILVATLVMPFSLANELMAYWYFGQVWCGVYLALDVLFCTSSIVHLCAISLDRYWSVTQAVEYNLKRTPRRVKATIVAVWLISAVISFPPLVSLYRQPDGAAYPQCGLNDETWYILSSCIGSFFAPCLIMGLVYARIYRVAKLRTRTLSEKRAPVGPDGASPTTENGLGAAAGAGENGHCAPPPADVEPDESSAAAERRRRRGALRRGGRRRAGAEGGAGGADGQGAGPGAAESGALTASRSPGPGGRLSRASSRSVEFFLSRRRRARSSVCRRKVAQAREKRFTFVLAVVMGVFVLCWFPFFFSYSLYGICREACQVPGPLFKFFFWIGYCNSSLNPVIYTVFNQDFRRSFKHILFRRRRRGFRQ
# [8] = inhibitors of larval lipid processing in zebrafish, primary screen, whole organism, PED6 fluorescence, gall bladder and intestine (AID 686;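 active means a full or partial loss of lipid-probe fluorescence in the fish gall bladder, intestine or both, judged by eye; inactive means no fluorescence loss, or compound toxic to the fish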;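 further: larvae 5 to 7 days old with five fish per well; signal comes from phospholipase A2 cleavage of quenched PED6 carried via bile; overnight exposure to compound and PED6 before scoring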); conditions: Zebrafish larvae PED6 lipid processing, fluorescence scoring; screened at 20 µM (by protocol)
# Outline: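 Doses: 20 µM single dose. Test system: live zebrafish larvae aged 5-7 days, whole organism. Quantity: five larvae per well. Measured by: By-eye fluorescence microscopy. Reagent: ingested quenched lipid PED6 at 100 nM. Read-out: visual per-well fluorescence inhibition score. Times: overnight exposure of larvae to compound plus PED6.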
# [9] = loss of swimming-algae plug formation – whole organism, Chlamydomonas reinhardtii, WT vs cilia-less mutant, absorbance, 96-well, primary screen (AID 463189;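 active means inhibition at or above 50% relative to wild type and mutant plate controls; inactive means inhibition below 50%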;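 further: 0% = wild type cc124 cells in DMSO and 100% = ciliumless bld1 mutant cells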); conditions: Chlamydomonas reinhardtii gravitaxis, OD600 absorbance, 2 days; at 10 µM; stronger effect = higher value
# [10] = measured here: cell density z-score
# [11] = measured here: nuclear c-Myc green intensity z-score
# [12] = measured here: nuclear pErk red intensity z-score, stronger effect = higher value
Compound,cell count [1],inhibition [1],inhibition [2],nuclei count [2] [%],"z-score [3, 10]","z-score [3, 11]","z-score [3, 12]",inhibition [4],fluorescence slope [5],NADPH fluorescence slope [6],slope [7],outcome [8],inhibition [9]
COC(=O)CC1=C(C(=O)OC)C(c2ccc3c(c2Cl)OCO3)C(C#N)=C(N)O1 (centres undefined),505,-3% (inactive),-43.9% (inactive),146,1.11,-0.928,-0.541,15% (inactive),-0.319 (inactive),-2.9e-06 (inactive),0.00617 (inactive),inactive,21.8% (inactive)
CC1(C)CC(=O)C2=C(C1)N(Cc1ccco1)C(=O)C2(O)C(F)(F)F (centres undefined),502,-2.4% (inactive),-124% (inactive),132,-0.0541,-0.87,-0.763,-12.3% (inactive),-0.467 (inactive),-6.1e-05 (inactive),0.00641 (inactive),inactive,20.3% (inactive)
c1coc(-c2nc3nc4ccccc4nc3n2-c2ccc3c(c2)OCCO3)c1,365,-1.4% (inactive),-29.5% (inactive),152,0.934,0.669,-1.25,11.4% (inactive),-0.363 (inactive),-0.000166 (inactive),0.00503 (inactive),inactive,12.2% (inactive)
COc1ccc(/C(O)=C2\C(=O)C(=O)N(CCN(C)C)C2c2cccc(OC)c2OC)cc1 (centres undefined),614,-5.4% (inactive),-56.5% (inactive),192,0.97,0.147,-0.253,9.61% (inactive),-0.338 (inactive),-2.9e-05 (inactive),0.00479 (inactive),inactive,-2.59% (inactive)
S=c1[nH]nc(-c2ccco2)n1Cc1ccccc1,367,-8.2% (inactive),-105% (inactive),110,-1.5,1.31,-1.88,11.9% (inactive),-0.477 (inactive),-0.000234 (inactive),0.00534 (inactive),inactive,-18.5% (inactive)
COc1ccc(C2CC(=O)c3sc(N)nc3C2)cc1 (centres undefined),424,-15.2% (inactive),-328% (inactive),147,0.261,-0.0796,-0.89,26.6% (inactive),-0.408 (inactive),-1.9e-05 (inactive),0.00734 (inactive),inactive,0.76% (inactive)
Cc1c(N=Cc2c(O)n(C3CCCCC3)c(=O)[nH]c2=O)c(=O)n(-c2ccccc2)n1C,671,-20.1% (inactive),-93.8% (inactive),139,-0.195,-1.05,0.314,21% (inactive),-0.396 (inactive),-3e-05 (inactive),0.00508 (inactive),active; weak signal in gallbladder and intestine,-4.72% (inactive)
O=c1[nH]cnc2cc(-c3ccccc3)sc12,526,-9.9% (inactive),-20.4% (inactive),168,0.45,-1.43,0.87,21% (inactive),-0.351 (inactive),-9.5e-06 (inactive),0.00529 (inactive),inactive,-1.84% (inactive)
C=CCn1c(=S)[nH]c2ccccc2c1=O,649,1.8% (inactive),-30.6% (inactive),130,-0.515,0.859,0.00467,5.57% (inactive),-0.46 (inactive),-0.000371 (inactive),0.00865 (inactive),inactive,-14.1% (inactive)
CC(C)CC(C(=O)O)C(C)CC(=O)Nc1ccn(-c2ccccc2)n1 (centres undefined),345,-19.4% (inactive),-326% (inactive),150,1.41,-1.41,-0.175,15.1% (inactive),-0.401 (inactive),-3.3e-05 (inactive),0.0075 (inactive),inactive,13.3% (inactive)
CC1CN(c2oc(-c3ccccc3Cl)nc2C#N)CC(C)O1 (centres undefined),355,-5.2% (inactive),-154% (inactive),83.5,-0.0257,-0.411,-1.37,-0.159% (inactive),-0.433 (inactive),-9.2e-06 (inactive),0.00575 (inactive),inactive,-9.38% (inactive)
CC1(C)Cc2c(C#N)c(OCC(=O)c3ccc(Cl)cc3)nc(-c3ccoc3)c2CO1,654,-2.9% (inactive),20% (inactive),170,-0.432,-0.355,0.479,13.2% (inactive),-0.487 (inactive),-4.2e-05 (inactive),0.00736 (inactive),inactive,40.4% (inactive)
COc1ccccc1Nc1ncc(-c2cccs2)s1,545,-13.8% (inactive),-286% (inactive),200,-0.0769,-1.21,0.25,1.48% (inactive),-0.5 (inactive),-5.4e-05 (inactive),0.00327 (inactive),inactive,11.6% (inactive)
